For 16 compounds, IC50 results are on record in ChEMBL document CHEMBL2380281, “Synthesis of proline analogues as potent and selective cathepsin S inhibitors” (Bioorg Med Chem Lett, 2013).

The target of one experiment is T1, Cathepsin K (Homo sapiens, UniProt P43235).
T1 sequence (P43235 whole entry): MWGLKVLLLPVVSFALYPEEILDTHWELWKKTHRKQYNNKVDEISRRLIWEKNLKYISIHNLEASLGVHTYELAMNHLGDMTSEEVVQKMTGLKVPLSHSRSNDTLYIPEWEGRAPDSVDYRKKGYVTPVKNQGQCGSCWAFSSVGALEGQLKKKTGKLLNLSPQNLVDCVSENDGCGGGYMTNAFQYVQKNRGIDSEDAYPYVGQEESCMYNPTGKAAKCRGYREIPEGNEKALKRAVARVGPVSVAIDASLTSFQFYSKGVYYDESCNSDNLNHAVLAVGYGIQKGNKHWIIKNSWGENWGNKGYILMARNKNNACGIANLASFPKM
As to the kind of experiment: Inhibition of human cathepsin-K. In short, it runs like this: (§1)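 Human cathepsin B and K activity measured with a SensoLyte 520 cathepsin activity assay kit; LHVS as pan-cathepsin positive control.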

Another experiment has as its target Cathepsin S (Homo sapiens, UniProt P25774). As to the kind of experiment: Inhibition of human cathepsin-S.
Another experiment has as its target Cathepsin B (Homo sapiens, UniProt P07858). As to the kind of experiment: Inhibition of human cathepsin-B. A digest of the protocol:
as §1

Some results are limits rather than exact numbers.

Chain of Cathepsin S (P25774 whole entry): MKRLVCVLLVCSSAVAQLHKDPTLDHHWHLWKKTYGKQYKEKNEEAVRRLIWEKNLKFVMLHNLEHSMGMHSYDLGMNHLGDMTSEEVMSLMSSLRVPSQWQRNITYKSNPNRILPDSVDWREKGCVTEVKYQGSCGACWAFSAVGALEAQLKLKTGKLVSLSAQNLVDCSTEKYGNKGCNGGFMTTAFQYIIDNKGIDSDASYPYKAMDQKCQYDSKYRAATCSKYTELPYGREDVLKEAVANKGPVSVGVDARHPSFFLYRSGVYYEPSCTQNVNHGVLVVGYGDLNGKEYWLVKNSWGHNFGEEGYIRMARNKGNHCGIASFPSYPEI

Regarding `CCC(NC(=O)[C@@H]1C[C@@H](S(=O)(=O)c2ccccc2)CN1C(=O)c1cccc(Cl)c1)C(=O)c1nc2ccccc2o1` (some centres not stated), the figures for the half-maximal inhibitory concentration (IC50) at Cathepsin K, against Cathepsin S and against Cathepsin B were over 1000 nM, 1.1 nM and over 1000 nM, respectively. As for `CCC(NC(=O)[C@@H]1C[C@@H](S(=O)(=O)c2ccccc2)CN1C(=O)C1CCCCC1)C(=O)c1nc2ccccc2o1` (some centres not stated), the results for the IC50 on Cathepsin K, at Cathepsin S and against Cathepsin B were over 10000 nM, 3.3 nM and over 10000 nM, respectively.

`CCC(NC(=O)[C@@H]1C[C@@H](S(=O)(=O)c2ccccc2)CN1C(=O)c1ccc(-c2ccccc2)cc1)C(=O)c1nc2ccccc2o1` (some centres not stated): the IC50 at Cathepsin K was over 10000 nM; against Cathepsin S, 4.1 nM; at Cathepsin B it was over 10000 nM. The compound `CCC(NC(=O)[C@@H]1C[C@@H](S(=O)(=O)c2ccccc2)CN1C(=O)c1cccnc1)C(=O)c1nc2ccccc2o1` (some centres not stated) yielded an IC50 against Cathepsin S of 3.5 nM. On the same count and under the same terms, in the case of `CCC(NC(=O)[C@@H]1C[C@@H](S(=O)(=O)c2ccccc2)CN1C(C)=O)C(=O)c1nc2ccccc2o1` (some centres not stated) it was 3.3 nM; in that of `CCC(NC(=O)[C@@H]1C[C@@H](S(=O)(=O)c2ccc(-n3cccn3)cc2)CN1C(C)=O)C(=O)c1nc2ccccc2o1` (some centres not stated), 3.2 nM. As to `CCC(NC(=O)[C@@H]1C[C@@H](S(=O)(=O)c2ccccc2)CN1C(=O)CCOC)C(=O)c1nc2ccccc2o1` (some centres not stated), on Cathepsin S, half-maximal inhibition (IC50) was put at 3.3 nM. The compound `CCC(NC(=O)[C@@H]1C[C@@H](S(=O)(=O)c2ccccc2)CN1)C(=O)c1nc2ccccc2o1` (some centres not stated) displayed an IC50 on Cathepsin S of 156 nM. In the case of `CCC(=O)N1C[C@H](S(=O)(=O)c2ccccc2)C[C@H]1C(=O)NC(CC)C(=O)c1nc2ccccc2o1` (some centres not stated), it took 3.1 nM to reach half-maximal inhibition at Cathepsin S (IC50). For `CC[C@@H](NC(=O)[C@@H]1C[C@@H](S(=O)(=O)c2ccccc2)CN1C(C)=O)C(=O)c1nc2ccccc2o1`, the midpoint of inhibition on Cathepsin S, the IC50, lay at 4.3 nM. The compound `CCC(NC(=O)[C@@H]1C[C@@H](S(=O)(=O)c2ccccc2)CN1C(=O)c1ccncc1)C(=O)c1nc2ccccc2o1` (some centres not stated) came in with an IC50 against Cathepsin S of 3.3 nM.

Take `CCC(NC(=O)[C@@H]1C[C@@H](Sc2ccccc2)CN1C(C)=O)C(=O)c1nc2ccccc2o1` (some centres not stated): on Cathepsin S, the IC50 was found to be 20.7 nM. On Cathepsin S, `CCC(NC(=O)[C@@H]1C[C@@H](S(=O)(=O)c2ccccc2Cl)CN1C(C)=O)C(=O)c1nc2ccccc2o1` (some centres not stated) had an IC50 of 2.3 nM. `CCC(NC(=O)[C@@H]1C[C@@H](Oc2ccccc2)CN1C(C)=O)C(=O)c1nc2ccccc2o1` (some centres not stated) came in with a half-maximal inhibitory concentration (IC50) on Cathepsin S of over 1000 nM. Compound `CCC(NC(=O)[C@@H]1C[C@@H](S(=O)(=O)c2ccccc2)CN1C(=O)N1CCCC1)C(=O)c1nc2ccccc2o1` (some centres not stated) displayed an IC50 on Cathepsin S of 3.7 nM.

`CCC(NC(=O)[C@@H]1C[C@@H](S(=O)(=O)c2ccccc2)CN1C(=O)C(F)(F)F)C(=O)c1nc2ccccc2o1` (some centres not stated) returned an IC50 at Cathepsin S of 2.7 nM.
